IC50 and IS data for 23 molecules are collected here from ChEMBL document CHEMBL1134377, “New synthesis of benzo-delta-carbolines, cryptolepines, and their salts: in vitro cytotoxic, antiplasmodial, and antitrypanosomal activities of delta-carbolines, benzo-delta-carbolines, and cryptolepines” (J Med Chem, 2001).

Assay [1] concerns Trypanosoma cruzi. As to the kind of experiment: Antitrypanosomal activity against Trypanosoma cruzi epimastigotes. The assay is classed as functional, organism-based.
Assay [2] relates to Trypanosoma cruzi. As to the kind of experiment: Antitrypanosomal activity against Trypanosoma cruzi amastigotes. The class given is functional, organism-based.
Assay [3] deals with Trypanosoma cruzi. As to the kind of experiment: Index of selectivity was determined in Trypanosoma cruzi. The class given is functional. In short, it runs like this: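 Ratio of IC50 on L6 cells to IC50 on intracellular amastigote proliferation of T. cruzi.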
Assay [4] deals with Trypanosoma cruzi. As to the kind of experiment: Antitrypanosomal activity against (Trypanosoma cruzi) trypomastigotes (concentration of compound tested on trypomastigote motility). The assay is classed as functional, organism-based. In short, it runs like this:
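Tulahuen LacZ clone 4 trypomastigotes harvested from infected murine L6 muscle cell cultures; 2-fold drug dilutions from 200 to 1.5 µM, 48 h; motility scored by microscopy; value is concentration with no detectable motility effect, mean of 2 independent experiments.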

The subject of assay [5] is L6. As to the kind of experiment: In vitro cytotoxicity against L6 cells. The class given is functional, cell-based, Rattus norvegicus.
Assay [6] relates to Plasmodium falciparum. As to the kind of experiment: Antiplasmodial activity against chloroquine-resistant Plasmodium falciparum K1. The class given is functional, organism-based. In short, it runs like this: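 K1 strain kept in continuous culture on human erythrocytes. Asynchronous cultures (1% parasitemia, 1% final hematocrit) exposed to serial dilutions of drug (DMSO stocks; final DMSO ≤0.2%) for 24 h at 37 °C. 0.5 µCi [3H]hypoxanthine per well was then added for a further 24 h. Inhibition is incorporation versus untreated controls on the same plate. IC50 taken from concentration-response curves, mean ± SD of several independent experiments.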

Assay [7] deals with Plasmodium falciparum. As to the kind of experiment: Selectivity index against Plasmodium falciparum. The assay is classed as functional.

Usually IC50 stands for the concentration at which inhibition is half-maximal. A higher IC50 goes with weaker potency. In the case of `Nc1ccccc1-c1c[nH]c2c3ccccc3nc-2c1`, the IC50 came out at 10.4 µM in assay [1] (Trypanosoma cruzi); 11.2 µM in assay [2] (Trypanosoma cruzi); 50 µM in assay [4] (Trypanosoma cruzi); 14.3 µM in assay [5] (Rattus norvegicus, L6); 29.3 µM in assay [6] (Plasmodium falciparum). Besides, the IS was determined as 1.3 in assay [3] and 0.5 in assay [7].

As for `C[n+]1cccc2[nH]c3ccccc3c21.O=S(=O)([O-])C(F)(F)F`, the IC50 in assay [1] is above 300 µM; in assay [2] it was 199 µM; in assay [4] it was 100 µM; in assay [5] (l6), above 150 µM; in assay [6] it was 1.5 µM. In addition, the values for the IS in assay [3] and in assay [7] were above 1 and above 100, respectively.

For `c1ccc2nc(-c3cc[nH]c4c5ccccc5nc3-4)ccc2c1`, the IC50 in assay [1] (Trypanosoma cruzi) came to 26.4 µM; in assay [2] (Trypanosoma cruzi), 6.4 µM; in assay [4] (Trypanosoma cruzi), 100 µM; in assay [5] (Rattus norvegicus, L6), 41.6 µM; in assay [6] (Plasmodium falciparum) it was 16.3 µM. Further, the IS came to 6.5 in assay [3] and 2.6 in assay [7].

For `C[n+]1cccc2[nH]c3ccccc3c21.[Cl-]`, the IC50 was 428 µM in assay [1] (Trypanosoma cruzi); 192 µM in assay [2] (Trypanosoma cruzi); 200 µM in assay [4] (Trypanosoma cruzi); above 230 µM in assay [5] (Rattus norvegicus, L6); 1.6 µM in assay [6] (Plasmodium falciparum). Further, the IS in assay [3] was above 1; in assay [7], above 138.

Turning to `c1csc(-c2ccnc3c2[nH]c2ccccc23)c1`, the concentration for half-maximal inhibition (IC50) came to 11.2 µM in assay [1] (Trypanosoma cruzi); 1.8 µM in assay [2] (Trypanosoma cruzi); 200 µM in assay [4] (Trypanosoma cruzi); 1.8 µM in assay [5] (Rattus norvegicus, L6); 14.8 µM in assay [6] (Plasmodium falciparum). Further, the IS is 1 in assay [3] and 0.12 in assay [7].

Turning to `CCc1c2ccccc2[n+](C)c2c1[nH]c1ccccc12.O=S(=O)([O-])C(F)(F)F`, the half-inhibitory concentration (IC50) was 0.34 µM in assay [1] (Trypanosoma cruzi); 0.39 µM in assay [2] (Trypanosoma cruzi); 50 µM in assay [4] (Trypanosoma cruzi); 6.8 µM in assay [5] (Rattus norvegicus, L6); 0.48 µM in assay [6] (Plasmodium falciparum). Besides, the IS in assay [3] is 17.4; in assay [7] it was 14.1.

As to `C[n+]1c2ccccc2c(-c2ccccc2)c2[nH]c3ccccc3c21.O=S(=O)([O-])C(F)(F)F`, the IC50 in assay [1] (Trypanosoma cruzi) came to 0.54 µM; in assay [2] (Trypanosoma cruzi), 0.88 µM; in assay [4] (Trypanosoma cruzi), 12.5 µM; in assay [5] (Rattus norvegicus, L6), 6.8 µM; in assay [6] (Plasmodium falciparum) it was 1.1 µM. Also, the results for the IS in assay [3] and in assay [7] were 7.7 and 6.2, respectively.

Turning to `Cc1c(-c2ccccc2)c[nH]c2c3ccccc3nc1-2`, the IC50 turned out to be 2.3 µM in assay [1] (Trypanosoma cruzi); 1.9 µM in assay [2] (Trypanosoma cruzi); 6.25 µM in assay [4] (Trypanosoma cruzi); 21.3 µM in assay [5] (Rattus norvegicus, L6); 23.6 µM in assay [6] (Plasmodium falciparum). In addition, the values for the IS in assay [3] and in assay [7] were 11.2 and 0.9, respectively.

`c1ccc2c(c1)[nH]c1cccnc12`: the IC50 in assay [1] (Trypanosoma cruzi) came to 23.2 µM; in assay [2] (Trypanosoma cruzi) it was 23.5 µM; in assay [4] (Trypanosoma cruzi), 100 µM; in assay [5] (Rattus norvegicus, L6), 229 µM; in assay [6] (Plasmodium falciparum), 104 µM. The IS is 9.7 in assay [3] and 2.2 in assay [7].

Regarding `O=C(c1c2nc3ccccc3c-2[nH]c2ccccc12)c1c2nc3ccccc3c-2[nH]c2ccccc12`, the IC50 in assay [1] (Trypanosoma cruzi) is above 200 µM; in assay [2] (Trypanosoma cruzi), 5.7 µM; in assay [4] (Trypanosoma cruzi) it was 100 µM; in assay [5] (Rattus norvegicus, L6), 15.2 µM; in assay [6] (Plasmodium falciparum) it was 6.4 µM. For the same molecule, the IS in assay [3] was 2.7; in assay [7], 2.4.

With `Cc1cc[nH]c2c3ccccc3nc1-2`, the IC50 in assay [1] (Trypanosoma cruzi) came to 6.6 µM; in assay [2] (Trypanosoma cruzi) it was 10.4 µM; in assay [4] (Trypanosoma cruzi), 100 µM; in assay [5] (Rattus norvegicus, L6), 82.4 µM; in assay [6] (Plasmodium falciparum), 45.6 µM. For the same molecule, the IS in assay [3] is listed as 7.9; in assay [7], 1.8.

As to `c1ccc(-c2c[nH]c3c4ccccc4nc-3c2)nc1`, the IC50 came out at 49.8 µM in assay [1] (Trypanosoma cruzi); 20.8 µM in assay [2] (Trypanosoma cruzi); 50 µM in assay [4] (Trypanosoma cruzi); 204 µM in assay [5] (Rattus norvegicus, L6); 22.1 µM in assay [6] (Plasmodium falciparum). Also, the IS in assay [3] is on record as 9.8; in assay [7], 9.2.

As for `CCc1cc[nH]c2c3ccccc3nc1-2`, the IC50 came out at 21.4 µM in assay [1] (Trypanosoma cruzi); 12.2 µM in assay [2] (Trypanosoma cruzi); 50 µM in assay [4] (Trypanosoma cruzi); 44.9 µM in assay [5] (Rattus norvegicus, L6); 66.8 µM in assay [6] (Plasmodium falciparum). Moreover, the results for the IS in assay [3] and in assay [7] were 3.7 and 0.7, respectively.

For `c1ccc(-c2c[nH]c3c4ccccc4nc-3c2)cc1`, the IC50 in assay [2] (Trypanosoma cruzi) came out at 8.6 µM; in assay [4] (Trypanosoma cruzi) it was 200 µM; in assay [5] (Rattus norvegicus, L6) it was 37.2 µM; in assay [6] (Plasmodium falciparum), 129 µM. Also, the values for the IS in assay [3] and in assay [7] were 4.3 and 0.3, respectively.

For `c1csc(-c2cnc3c(c2)[nH]c2ccccc23)c1`, the IC50 turned out to be 6.8 µM in assay [1] (Trypanosoma cruzi); 8.4 µM in assay [2] (Trypanosoma cruzi); 200 µM in assay [4] (Trypanosoma cruzi); 54 µM in assay [5] (Rattus norvegicus, L6); 16.8 µM in assay [6] (Plasmodium falciparum). Also, the results for the IS in assay [3] and in assay [7] were 6.4 and 3.2, respectively.

`Cn1cccc2nc3ccccc3c1-2`: the half-inhibitory concentration (IC50) in assay [1] (Trypanosoma cruzi) is above 550 µM; in assay [2] (Trypanosoma cruzi), 258 µM; in assay [4] (Trypanosoma cruzi), 200 µM; in assay [5] (Rattus norvegicus, L6) it was above 220 µM; in assay [6] (Plasmodium falciparum) it was 2.2 µM. Moreover, the IS is given as above 1 in assay [3] and above 100 in assay [7].

Consider `c1ccc2nc(-c3c[nH]c4c5ccccc5nc-4c3)ccc2c1`, for which the IC50 in assay [1] (Trypanosoma cruzi) worked out at 18.6 µM; in assay [2] (Trypanosoma cruzi) it was 3.3 µM; in assay [5] (Rattus norvegicus, L6) it was 22.7 µM; in assay [6] (Plasmodium falciparum), 14.2 µM. The IS in assay [3] stood at 6.9; in assay [7] it was 1.6.

As for `Oc1ccc2[nH]c3cccnc3c2c1`, the IC50 was 129 µM in assay [1] (Trypanosoma cruzi); 122 µM in assay [2] (Trypanosoma cruzi); 200 µM in assay [4] (Trypanosoma cruzi); 235 µM in assay [5] (Rattus norvegicus, L6); 56.5 µM in assay [6] (Plasmodium falciparum). In addition, the figures for the IS in assay [3] and in assay [7] were 1.9 and 4.2, respectively.

Take `C[n+]1c2ccccc2cc2[nH]c3ccccc3c21.O=S(=O)([O-])C(F)(F)F`: the IC50 is 1.3 µM in assay [1] (Trypanosoma cruzi); 0.125 µM in assay [2] (Trypanosoma cruzi); 50 µM in assay [4] (Trypanosoma cruzi); 8.1 µM in assay [5] (Rattus norvegicus, L6); 0.33 µM in assay [6] (Plasmodium falciparum). For the same molecule, the IS in assay [3] is given as 64.8; in assay [7], 24.5.

For `c1ccc(-c2c[nH]c3c4ccccc4nc-3c2-c2ccccc2)cc1`, the IC50 in assay [1] (Trypanosoma cruzi) is above 312 µM; in assay [2] (Trypanosoma cruzi), 108 µM; in assay [4] (Trypanosoma cruzi) it was 100 µM; in assay [5] (Rattus norvegicus, L6) it was above 156 µM; in assay [6] (Plasmodium falciparum) it was 259 µM. Also, the results for the IS in assay [3] and in assay [7] were above 1.5 and above 0.6, respectively.

Take `Nc1ccccc1-c1cc[nH]c2c3ccccc3nc1-2`: the concentration for half-maximal inhibition (IC50) in assay [1] (Trypanosoma cruzi) worked out at 34.4 µM; in assay [2] (Trypanosoma cruzi) it was 18.9 µM; in assay [4] (Trypanosoma cruzi), 50 µM; in assay [5] (Rattus norvegicus, L6), 16.2 µM; in assay [6] (Plasmodium falciparum), 23.9 µM. In addition, the IS in assay [3] was 0.9; in assay [7], 0.7.

As for `c1ccc(-c2cc[nH]c3c4ccccc4nc2-3)nc1`, the IC50 worked out at 58.4 µM in assay [1] (Trypanosoma cruzi); 18.8 µM in assay [2] (Trypanosoma cruzi); 25 µM in assay [4] (Trypanosoma cruzi); 75.1 µM in assay [5] (Rattus norvegicus, L6); 33.1 µM in assay [6] (Plasmodium falciparum). The IS is 4 in assay [3] and 2.3 in assay [7].

On to `c1ccc(-c2cc[nH]c3c4ccccc4nc2-3)cc1`, for which the IC50 was determined as 11.1 µM in assay [1] (Trypanosoma cruzi); 11.9 µM in assay [2] (Trypanosoma cruzi); 25 µM in assay [4] (Trypanosoma cruzi); 14.3 µM in assay [5] (Rattus norvegicus, L6); 38.5 µM in assay [6] (Plasmodium falciparum). The IS in assay [3] was 1.2; in assay [7], 0.4.
